11 compounds from ChEMBL document CHEMBL1770087, “Novel 3-chlorooxazolidin-2-ones as antimicrobial agents” (Bioorg Med Chem Lett, 2011) can be followed below.

≈ marks a conversion by molar mass, not a printed value.

Data set [1] in a line: Therapeutic index, ratio of CT50 for mouse L929 cells to Candida albicans ATCC 10231. It counts as cell-based. The following applies: read-out: TI. A digest of the protocol: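 Antifungal index is the L929 CT50 (1 h exposure, overnight recovery, Dojindo viability) divided by the MFC against C. albicans. MFC is from a modified CLSI M26-A method: phosphate-buffered saline pH 7 in place of Mueller–Hinton broth, 1 h compound residence.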

Data set [2] is described as follows: Cytotoxicity against mouse L929 cells after 1 hr at pH 7 by Dojindo cell proliferation assay. The class given is cell-based. A digest of the protocol: (§1)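 L929 mouse fibroblasts exposed to test article for 1 h in test solution at pH 7, or at pH 4 where flagged. Compound then removed and cells incubated overnight. Viability read with Dojindo cell proliferation assay; CT50 reported in mM.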

In data set [3] the test system is Escherichia coli. Description: Antibacterial activity against Escherichia coli ATCC 25922 at pH 7 by CLSI M26A method. The class given is functional. In a few lines:
(§2)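 Modified CLSI M26-A bactericidal method in which phosphate-buffered saline (pH 7) replaced Mueller–Hinton broth and compound contact was cut to 1 h. The read-out was the minimum bactericidal concentration (MBC).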

A short description of data set [4]: Therapeutic index, ratio of CT50 for mouse L929 cells to Escherichia coli ATCC 25922. The following applies: pooled result: one value given for 2 cell lines, strains, targets or settings, read-out: TI. The class given is cell-based.
The test system of data set [5] is Candida albicans. Description: Antifungal activity against Candida albicans ATCC 10231 at pH 7 by CLSI M26A method. It counts as functional. In a few lines: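 Modified CLSI M26-A method with phosphate-buffered saline (pH 7) in place of Mueller–Hinton broth and compound contact shortened to 1 h. The read-out was the minimum fungicidal concentration (MFC).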
Data set [6] has as its system Staphylococcus aureus. Description: Antibacterial activity against Staphylococcus aureus ATCC 29213 at pH 7 by CLSI M26A method. The class given is functional. In a few lines:
as §2

Data set [7] in a line: Cytotoxicity against mouse L929 cells after 1 hr at pH 4 by Dojindo cell proliferation assay. It counts as cell-based. In a few lines:
as §1

Consider `CC1(C)COC(=O)N1Cl`, for which the selectivity ratio in data set [1] was found to be 0.02; in data set [4] it was 5.2. Also, the CC50 at 1 h in data set [2] amounted to 70 µM. The MBC in data set [3] was 1 µg/mL (≈ 6.69 µM); in data set [6], 4 µg/mL (≈ 26.7 µM). This compound also showed a minimum fungicidal concentration (MFC) in data set [5] of 512 µg/mL (≈ 3420 µM).
Regarding `CC1(CS(=O)(=O)[O-])COC(=O)N1Cl.[Na+]` (configuration not stated), the results for the selectivity ratio in data set [1] and in data set [4] were 0.25 and 1.4, respectively. Besides, in data set [2], half-maximal cytotoxicity (CC50 at 1 h) was put at 800 µM. Moreover, the figures for the minimal bactericidal concentration (MBC) in data set [3] and in data set [6] were 256 µg/mL and 128 µg/mL, respectively. The same compound showed a minimum fungicidal concentration (MFC) in data set [5] of 1020 µg/mL.
Regarding `CC1(CS(=O)(=O)CCS(=O)(=O)[O-])COC(=O)N1Cl.[Na+]` (configuration not stated), the selectivity ratio in data set [1] came out at 1.5; in data set [4], 8.5. The CC50 at 1 h in data set [2] worked out at 600 µM. In addition, the MBC in data set [3] was 16 µg/mL; in data set [6] it was 32 µg/mL. The same compound came in with a minimal fungicidal concentration (MFC) in data set [5] of 128 µg/mL.
For `CC1(CS(=O)(=O)CCCC(=O)O)COC(=O)N1Cl` (configuration not stated), the half-maximal cytotoxic concentration (CC50) at 1 h in data set [2] turned out to be 520 µM. Moreover, the minimum bactericidal concentration (MBC) in data set [3] was 16 µg/mL (≈ 53.4 µM); in data set [6] it was 8 µg/mL (≈ 26.7 µM). In addition, the selectivity ratio in data set [4] came to 14. In data set [5], this compound returned an MFC of over 1020 µg/mL.
In the case of `CC1(C[N+](C)(C)C)COC(=O)N1Cl.[Cl-]` (configuration not stated), the MBC in data set [3] came to 2 µg/mL; in data set [6] it was 4 µg/mL. The compound also came in with an MFC in data set [5] of 16 µg/mL.
As to `CC[N+](C)(C)CC1(C)COC(=O)N1Cl.[Cl-]` (configuration not stated), the selectivity ratio in data set [1] was found to be 28; in data set [4] it was 78. Moreover, the MBC was determined as 2 µg/mL in data set [3] and 4 µg/mL in data set [6]. The minimal fungicidal concentration (MFC) in data set [5] stood at 8 µg/mL. In data set [7], this compound gave a 50% cytotoxic concentration (CC50) at 1 h of 860 µM.
With `CCC[N+](C)(C)CC1(C)COC(=O)N1Cl.[Cl-]` (configuration not stated), the values for the selectivity ratio in data set [1] and in data set [4] were 31 and 122, respectively. The MBC in data set [3] and in data set [6] was 2 µg/mL in each case. This compound also showed a minimum fungicidal concentration (MFC) in data set [5] of 8 µg/mL. The CC50 at 1 h in data set [7] is 900 µM.
In the case of `CC1(C[N+]2(C)CCCC2)COC(=O)N1Cl.[Cl-]` (configuration not stated), the figures for the selectivity ratio in data set [1] and in data set [4] were 19 and 76, respectively. Also, the MBC in data set [3] and in data set [6] was 4 µg/mL throughout. In data set [5], this compound yielded a minimal fungicidal concentration (MFC) of 16 µg/mL. In addition, in data set [7], the cytotoxic concentration (CC50) at 1 h worked out at 1130 µM.
On to `CC1(C)C(CS(=O)(=O)[O-])OC(=O)N1Cl.[Na+]` (configuration not stated), for which the selectivity ratio in data set [1] was determined as 1; in data set [4] it was 2.9. In data set [2], this compound registered a CC50 at 1 h of 4300 µM. The minimum bactericidal concentration (MBC) in data set [3] was determined as 256 µg/mL; in data set [6], 512 µg/mL. The same compound showed a minimal fungicidal concentration (MFC) in data set [5] of 1020 µg/mL.
On to `CC1(C)C(C[N+](C)(C)C)OC(=O)N1Cl.[Cl-]` (configuration not stated), for which the selectivity ratio was found to be 2.7 in data set [1] and 7.6 in data set [4]. The compound further came in with a CC50 at 1 h in data set [2] of 690 µM. Further, the MBC in data set [3] stood at 16 µg/mL; in data set [6], 32 µg/mL. In data set [5], this compound returned a minimum fungicidal concentration (MFC) of 64 µg/mL.
As to `C[N+]1(C)CCC2(CC1)CN(Cl)C(=O)O2.[Cl-]`, the figures for the selectivity ratio in data set [1] and in data set [4] were 0.7 and 7.9, respectively. In addition, the minimal bactericidal concentration (MBC) is 16 µg/mL in data set [3] and 32 µg/mL in data set [6]. This compound yielded a minimum fungicidal concentration (MFC) in data set [5] of 256 µg/mL. Further, in data set [7], it took 700 µM to reach half-maximal cytotoxicity (CC50 at 1 h).
